Assays:
[1] = folding enthalpy; higher = less favourable; fluorescence melt of hairpins on a sequencing array, two-state fit; conditions: sodium 0.088 M
In short: (§1)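 Folding enthalpy and melting temperature were estimated with bootstrapped two-state fits and combined across four replicates by inverse-variance weighting, with fitted temperatures raised by 9.35 °C to match UV melts. The data were Cy3 fluorescence of library hairpins, with annealed Cy3 and quencher oligos, on a sequenced MiSeq flow cell in 50 mM Na-HEPES pH 8.0, 25 mM NaCl, imaged in 2.5 °C steps up to 60 °C and normalised to pre-quench Cy3 and control constructs.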

[2] = melting temperature; fluorescence melt of hairpins on a sequencing array, two-state fit, raised by 9.35 °C to match UV melts; conditions: sodium 0.088 M
In short: as §1

| Sequence | folding enthalpy [1] [kcal/mol] | Tm [2] [°C] |
| --- | --- | --- |
| GGCAGCGGAAACACTGCC (((((.(....).))))) | -41 | 55.1 |
| GGCAGGGAAACCTGCC ((((((....)))))) | -30.2 | 69.3 |
| GGCAGGTCGAAAGACGCC (((..(((....)))))) | -24 | 53.5 |
| GGCAGTCGAAAGACGGCC (((.(((....))).))) | -36.4 | 67.8 |
| GGCATACCGAAAGGTGCC (((..(((....)))))) | -39.5 | 53.3 |
| GGCATAGGAAACCATGCC (((((.(....).))))) | -30 | 48.7 |
| GGCATCCCGAAAGGGGCC (((..(((....)))))) | -18.9 | 52.3 |
| GGCATCGAAAGATATGCC ((((((....)))..))) | -28.1 | 47.5 |
| GGCATCGAAAGATGAGCC ((((((....)))..))) | -17 | 44.1 |
| GGCATCGAAAGATTGGCC ((((((....)))..))) | -22.2 | 44.2 |
| GGCATGCCGAAAGGCGCC (((..(((....)))))) | -16 | 57.5 |
| GGCATGGGAAACTGTGCC ((((..(....)..)))) | -29.8 | 48.2 |
| GGCATTACGAAAGTAGCC (((..(((....)))))) | -21.8 | 43.1 |
| GGCATTGAAAAATGCC ((((((....)))))) | -36.2 | 61.5 |
| GGCATTGGAAACAATACC ((.((((....)))).)) | -25.4 | 36.6 |
| GGCATTGGAAACAGTGTC (.((.((....)).)).) | -17 | 31.9 |
| GGCATTGGAAACGATGCC (((((.(....).))))) | -42.5 | 55.6 |
| GGCATTTCGAAAGAAGCC (((..(((....)))))) | -20.2 | 34.4 |
| GGCCAACGAAAGTTGCC (((.(((....)))))) | -20 | 54.3 |
| GGCCACCGAAAGGTCGCC (((.(((....))).))) | -49.2 | 53.3 |
| GGCCACCGAAAGGTTGCC (((.(((....))).))) | -44.3 | 58.1 |
| GGCCACGAAAGTGATGCC ((((((....)))..))) | -27.6 | 51 |
| GGCCACGAAAGTGCAGCC ((((((....)))..))) | -19.9 | 49.9 |

| Sequence | folding enthalpy [1] [kcal/mol] | Tm [2] [°C] |
| --- | --- | --- |
| GGCCACGAAAGTGTAGCC ((((((....)))..))) | -25 | 53.1 |
| GGCCACGAAAGTGTCGCC ((((((....)))..))) | -21.3 | 50 |
| GGCCACGGAAACACGGCC ((((..(....)..)))) | -32.5 | 47.8 |
| GGCCACGGAAACGCGGCC ((((.((....)).)))) | -40.4 | 66.5 |
| GGCCACGGAAACGTAGCC (((.(((....))).))) | -28 | 50.8 |
| GGCCACGGAAACGTGGTC (.(((((....))))).) | -25.7 | 64.9 |
| GGCCAGCGAAAGCTAGCC (((.(((....))).))) | -29.6 | 56.4 |
| GGCCAGTCGAAAGACGCC (((..(((....)))))) | -18.2 | 50.1 |
| GGCCATCGAAAGATGCC (((.(((....)))))) | -19.8 | 54.9 |
| GGCCATGGAAACACGGCC ((((.((....)).)))) | -45.4 | 51.7 |
| GGCCCAACGAAAGTTGCC (((..(((....)))))) | -13.9 | 32.5 |
| GGCCCACGAAAGTGGCC (((.(((....)))))) | -17.8 | 65.4 |
| GGCCCAGCGAAAGCTGCC (((..(((....)))))) | -8.49 | 36 |
| GGCCCAGGAAACCGGACC ((.((.(....).)).)) | -27.4 | 33.5 |
| GGCCCAGGAAACCGGGCC (((((.(....).))))) | -42.2 | 63.5 |
| GGCCCCGAAAGGGATGCC ((((((....)))..))) | -22.2 | 56.8 |
| GGCCCCGAAAGGGCTGCC ((((((....)))..))) | -15.1 | 68.2 |
| GGCCCCGGAAACAGGGCC (((((.(....).))))) | -43.7 | 58.2 |
| GGCCCCGGAAACGGAGCC (((.(((....))).))) | -31.1 | 56.6 |
| GGCCCGCCGAAAGGCGCC (((..(((....)))))) | -7.51 | 38 |
| GGCCCGGGAAACCGGACC ((.((((....)))).)) | -29.3 | 57.5 |
| GGCCCTCGAAAGAGCGCC (((.(((....))).))) | -35.2 | 51.6 |
| GGCCCTCGAAAGAGGCC (((.(((....)))))) | -21.3 | 58.4 |

| Sequence | folding enthalpy [1] [kcal/mol] | Tm [2] [°C] |
| --- | --- | --- |
| GGCCCTGGAAACAGGACC ((.((((....)))).)) | -35.3 | 51 |
| GGCCGAGGAAACCCAGCC (((.(.(....).).))) | -11.8 | 29.6 |
| GGCCGCCCGAAAGGGGCC (((..(((....)))))) | -15 | 62 |
| GGCCGCCGAAAGGCGCC (((.(((....)))))) | -12.8 | 68.2 |
| GGCCGCGAAAGCGGGGCC ((((((....)))..))) | -12.7 | 63.6 |
| GGCCGCGAAAGCGTCGCC ((((((....)))..))) | -16.7 | 55.9 |
| GGCCGGCGAAAGCCGCC (((.(((....)))))) | -12 | 65.3 |
| GGCCGTCGAAAGACCGCC (((.(((....))).))) | -42.5 | 53 |
| GGCCTACGAAAGTACGCC (((.(((....))).))) | -26.4 | 47.4 |
| GGCCTAGAAATAGGCC ((((((....)))))) | -34.9 | 62.8 |
| GGCCTAGGAAACCAGGCC (((((.(....).))))) | -49.6 | 53.9 |
| GGCCTAGGAAACTAGGCC (((((((....))))))) | -32.8 | 68.6 |
| GGCCTCACGAAAGTGGCC (((..(((....)))))) | -21.9 | 53.7 |
| GGCCTCGAAAGAGCAGCC ((((((....)))..))) | -22.3 | 47.6 |
| GGCCTCGAAAGAGTGGCC ((((((....)))..))) | -36.6 | 54.4 |
| GGCCTCGGAAACGGGGCC ((((.((....)).)))) | -35.3 | 66.6 |
| GGCCTCGGAAACGGGGTC (.((.((....)).)).) | -37.2 | 48.6 |
| GGCCTGGGAAACCGGGTC (.((.((....)).)).) | -27.7 | 49 |
| GGCCTGGGAAACTAGGCC (((((.(....).))))) | -49.7 | 59.2 |
| GGCCTTCGAAAGAACGCC (((.(((....))).))) | -30.7 | 44.4 |
| GGCCTTGGAAACAAGACC ((.((((....)))).)) | -29.1 | 44.7 |
| GGCGAAGGAAACCTCGCC (((((.(....).))))) | -46.7 | 55.3 |
| GGCGAAGGAAACTCCGCC ((((.((....)).)))) | -34.4 | 51.1 |

| Sequence | folding enthalpy [1] [kcal/mol] | Tm [2] [°C] |
| --- | --- | --- |
| GGCGAAGGAAACTTCACC ((.((((....)))).)) | -32.8 | 42.6 |
| GGCGAAGGAAACTTTGCC (((.(((....))).))) | -35.8 | 53.2 |
| GGCGAATCGAAAGATGCC (((..(((....)))))) | -22.5 | 46.1 |
| GGCGACACGAAAGTGGCC (((..(((....)))))) | -15.1 | 53.1 |
| GGCGACGAAAGTCACGCC ((((((....)))..))) | -27.4 | 54.1 |
| GGCGACGAAAGTCCGCC ((((((....))).))) | -32.2 | 63.6 |
| GGCGACGAAAGTCGTGCC ((((((....)))..))) | -12.7 | 51.2 |
| GGCGACGAAAGTCTGCC ((((((....))).))) | -36.6 | 59.2 |
| GGCGACGGAAACGCCACC ((.(.((....)).).)) | -16.9 | 46 |
| GGCGAGGGAAACCCCGCC ((((.((....)).)))) | -46.8 | 57.9 |
| GGCGATCGAAAGATGGCC (((.(((....))).))) | -47.6 | 57.6 |
| GGCGATGGAAACACCGCC ((((.((....)).)))) | -51.7 | 54 |
| GGCGATGGAAACGTCGCC (((((.(....).))))) | -48.7 | 64.6 |
| GGCGATGGAAACGTCGTC (.(((.(....).))).) | -39.5 | 46.2 |
| GGCGATGGAAACGTTGCC (((.(.(....).).))) | -37.6 | 44.9 |
| GGCGCACCGAAAGGTGCC (((..(((....)))))) | -6.69 | 47.5 |
| GGCGCAGGAAACTGCACC ((.((((....)))).)) | -29.9 | 54.4 |
| GGCGCATCGAAAGATGCC (((..(((....)))))) | -9.42 | 45.2 |
| GGCGCCACGAAAGTGGCC (((..(((....)))))) | -6.73 | 48.8 |
| GGCGCCCGAAAGGGGCC (((.(((....)))))) | -17.2 | 67.4 |
| GGCGCCGAAAGGCCAGCC ((((((....)))..))) | -21.1 | 61 |
| GGCGCCGAAAGGCGTGCC ((((((....)))..))) | -9.73 | 54.2 |

Source: the array DNA melting data of Ke et al. (doi:10.1101/2024.01.08.574731)
